Measured values from publication PMC6568187 (Theranostics, 2019).

Key:
[1] = test system: U87-MG cells; test: Organelle co-localization; type: cell-based; settings: 20 µM, 37 °C, DMEM/F12 with 10% FBS pH 7.4
Outline: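 50,000 U87-MG cells were plated in chamber wells and adhered overnight. Then 20 μM test compound for 30 min, two PBS washes, organelle trackers (LysoTracker Green DND 26, MitoTracker Green FM, BODIPY FL C5-ceramide–BSA, ER Tracker Green), then NucBlue 10 min. Confocal imaging, 60x water objective. Lasers: 488 nm for organelle stains, 405 nm for nuclei, 633 nm for dye. Cells re-imaged after 24 h in FluoroBrite DMEM + 10% FBS; co-localization expressed as Pearson's R.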

[2] = in DMSO; λex 730 nm; used as standard; listed as ICG; cited from earlier work
[3] = test system: most cell lines; settings: read-out: IC50 (cytotoxicity); cited from earlier work
[4] = Photophysical properties; type: physicochemical; settings: 10 mM PBS buffer pH 7.4
Outline: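 Dyes in 10 mM PBS pH 7.4, 1 cm cuvettes. Excitation 730 nm; integrated emission 740–900 nm, with maximum absorbance kept below 0.1. Quantum yield came from the gradient of integrated fluorescence vs absorbance over several concentrations, referenced to ICG in DMSO (Φ 0.13). Relative absorbance and fluorescence were compared at 5 µM in the same buffer.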

[5] = Solubility measurement by UV absorbance; type: physicochemical
Outline: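 DMSO stocks (100 mM) were diluted to 0–1000 μM in 10 mM PBS pH 7.4 with 1% DMSO; H2O and DMEM ± 10% FBS were also tested. Samples were shaken in the dark 6 h at room temperature (25 °C), equilibrated overnight and centrifuged at 600 x g for 15 min. Supernatant absorbance was read at 780 nm against blank, in triplicate.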

[6] = Photostability under LED illumination; type: physicochemical; settings: 780 nm LED
Outline: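 Solutions in 10 mM PBS pH 7.4, and in H2O with 1% DMSO, were left open to air and illuminated with a 780 nm LED. Dyes were used either equimolar (20 µM) or diluted to equal absorbance at 780 nm (1.7–2.7 µM). Absorbance at 780 nm was read every 10 min up to 60 min and plotted against time.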

[7] = In vivo biodistribution and clearance; settings: normal CD-1 mice, 25 nmol intravenous, imaging 0.5-4 h
[8] = Aggregation: concentration dependence of absorbance spectra; type: physicochemical; settings: 1.25 - 20 µM in 10 mM pH 7.4 PBS buffer
[9] = test system: U87-MG cells; test: Cytotoxicity assay; type: cell-based; settings: read-out: IC50 (cytotoxicity), 72 h in the dark, AlamarBlue
Outline: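 U87-MG cells grown in DMEM with 10% FBS at 37 °C, 5% CO2, passaged at 70% confluency. Seeded at 5000 cells/well and left overnight. DMSO stocks (0.02 M) were diluted in protein-free hybridoma medium (PFHM-II) to final 0.01–80 μM, then incubated 72 h. AlamarBlue added for 2 h; fluorescence read at Ex/Em 560/590 nm. Viability = background-corrected signal vs full-viability control ×100; n=5, mean ± SD.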

Row | brightness (εmax x Φ) [4] | εmax [4] [cm^-1M^-1] | λabs [4] [nm] | λem [4] [nm] | ∆λ (Stokes' shift) [4] [nm] | relative brightness ([4]; relative to A) | Φ (fluorescence quantum yield) ([4]; λex 730 nm, standard A in DMSO) | solubility (soluble up to) ([5]; 10 mM pH 7.4 PBS buffer) [mM] | concentration at which it begins to aggregate ([5]; H2O) [µM] | solubility ([5]; in water, 25 °C) | photostability ([6]; 1 h, A 2.7 µM, B 2 µM, 1 1.7 µM (same absorbance at 780 nm), 10 mM pH 7.4 PBS) | photodecomposition t1/2 ([6]; same absorbance at 780 nm, 10 mM pH 7.4 PBS buffer) [min] | H-aggregation from absorbance spectra [8] | SMILES | localization after time 0.5 h [1] | localization after time 24 h [1] | Φ (fluorescence quantum yield) of the standard [2] | IC50 [3] [µM] | organ signal / excretion [7] | IC50 [9] [µM]
1 |  |  |  |  |  |  |  |  |  |  |  |  |  | CC1(C)C(/C=C/C=C/C=C/C=C2\N(CCCCS(=O)(=O)O)c3ccc4ccccc4c3C2(C)C)=[N+](CCCCS(=O)(=O)[O-])c2ccc3ccccc3c21 [compound A, indocyanine green] | golgi and ER | golgi and lysosome | 0.13 |  |  | 
2 | 3689 | 149940 | 775 | 799 | 24 | 1.90 | 0.025 | ≥ 1 | 100 | much less soluble | least stable and decomposed | < 10 | blue-shifted shoulder | CC1(C)C(/C=C/C2=C(Cl)C(=C/C=C3\N(CCCCCC(=O)O)c4ccccc4C3(C)C)/CCC2)=[N+](CCCCCC(=O)O)c2ccccc21 [compound B] | mitochondria | mitochondria and lysosome |  | ~20 | high signal in the liver and low signal in duodenum even after 4 h post-injection | 19.1 ± 1.01
